Laboratory results as given in paper PMC9245008 (ACS chemical biology, 2022).
pIC50: −log10 of the molar value.

Legend:
[1] = target: MLK1 (Homo sapiens, UniProt P80192); assay: Dose–response of top 10 kinase hits; format: biochemical; details: read-out: IC50 MLK1, n = 2
[2] = target: IRAK1 (Homo sapiens, UniProt P51617); assay: Dose–response of top 10 kinase hits; format: biochemical; details: read-out: IC50 IRAK1, n = 2
[3] = target: MAP4K5 (Homo sapiens, UniProt Q9Y4K4); assay: MRC Dundee kinase panel screen at 10 μM; format: biochemical
[4] = target: T1, NUAK1 (Homo sapiens, UniProt O60285); assay: MRC Dundee kinase panel screen at 10 μM; format: biochemical
T1 sequence (O60285 1-661): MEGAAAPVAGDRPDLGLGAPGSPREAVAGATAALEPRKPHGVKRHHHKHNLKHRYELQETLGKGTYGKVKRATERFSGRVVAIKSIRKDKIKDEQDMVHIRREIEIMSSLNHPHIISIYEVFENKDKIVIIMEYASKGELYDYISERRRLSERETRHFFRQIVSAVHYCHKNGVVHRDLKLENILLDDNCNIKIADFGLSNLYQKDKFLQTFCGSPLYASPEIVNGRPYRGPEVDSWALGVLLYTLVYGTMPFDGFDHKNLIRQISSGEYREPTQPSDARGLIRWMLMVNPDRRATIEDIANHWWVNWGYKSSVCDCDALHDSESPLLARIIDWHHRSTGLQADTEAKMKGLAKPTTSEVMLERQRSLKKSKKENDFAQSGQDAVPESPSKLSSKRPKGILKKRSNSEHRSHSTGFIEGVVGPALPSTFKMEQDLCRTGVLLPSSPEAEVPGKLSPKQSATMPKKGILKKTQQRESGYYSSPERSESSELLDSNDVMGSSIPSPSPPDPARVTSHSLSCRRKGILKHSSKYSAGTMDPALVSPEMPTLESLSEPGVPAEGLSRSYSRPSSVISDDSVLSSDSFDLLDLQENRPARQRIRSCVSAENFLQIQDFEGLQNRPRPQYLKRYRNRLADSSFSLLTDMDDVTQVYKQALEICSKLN

[5] = target: T2, NUAK (Homo sapiens, UniProt O60285); assay: Dose–response of top 10 kinase hits; format: biochemical; details: read-out: IC50 NUAK, n = 2
T2 sequence (O60285 1-661): T1 sequence (O60285 1-661)

[6] = system: TNF expression in THP-1 human macrophages; assay: Cytokine profile in stimulated THP-1 human macrophages; format: cell-based; details: 10 μM; THP-1 macrophages stimulated with LPS and IFNγ; vs vehicle
[7] = target: T3, ULK2 (Homo sapiens, UniProt Q8IYT8); assay: MRC Dundee kinase panel screen at 10 μM; format: biochemical
T3 sequence (Q8IYT8 1-1036): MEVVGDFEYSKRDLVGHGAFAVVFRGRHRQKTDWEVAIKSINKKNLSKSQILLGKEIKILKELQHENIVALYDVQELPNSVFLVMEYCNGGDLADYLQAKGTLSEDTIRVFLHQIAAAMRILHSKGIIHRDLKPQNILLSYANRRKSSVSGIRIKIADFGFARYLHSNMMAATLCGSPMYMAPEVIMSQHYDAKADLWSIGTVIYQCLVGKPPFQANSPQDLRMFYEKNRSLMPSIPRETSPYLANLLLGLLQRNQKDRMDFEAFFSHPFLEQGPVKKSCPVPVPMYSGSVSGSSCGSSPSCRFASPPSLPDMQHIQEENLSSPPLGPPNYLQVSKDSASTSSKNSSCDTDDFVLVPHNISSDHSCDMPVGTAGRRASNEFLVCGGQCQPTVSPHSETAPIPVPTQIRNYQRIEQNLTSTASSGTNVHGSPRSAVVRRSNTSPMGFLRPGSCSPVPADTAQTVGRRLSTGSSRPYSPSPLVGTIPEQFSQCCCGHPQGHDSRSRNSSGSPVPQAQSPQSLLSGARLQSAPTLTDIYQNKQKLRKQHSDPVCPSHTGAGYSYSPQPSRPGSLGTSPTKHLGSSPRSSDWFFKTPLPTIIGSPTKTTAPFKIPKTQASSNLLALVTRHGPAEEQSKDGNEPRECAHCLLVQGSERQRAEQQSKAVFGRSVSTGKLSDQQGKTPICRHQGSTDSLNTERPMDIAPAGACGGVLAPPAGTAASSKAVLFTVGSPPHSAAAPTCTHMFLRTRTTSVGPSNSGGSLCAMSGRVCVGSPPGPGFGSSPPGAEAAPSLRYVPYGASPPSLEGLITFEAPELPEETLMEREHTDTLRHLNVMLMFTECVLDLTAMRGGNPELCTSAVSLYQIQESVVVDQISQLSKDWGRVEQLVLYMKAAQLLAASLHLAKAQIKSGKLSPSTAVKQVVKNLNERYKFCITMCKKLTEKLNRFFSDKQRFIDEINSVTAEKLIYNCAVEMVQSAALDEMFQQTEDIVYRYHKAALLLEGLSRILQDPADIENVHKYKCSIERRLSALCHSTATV

[8] = Bioavailability in adult CD-1 mice; format: in vivo
[9] = system: CIA mouse model; assay: CIA mouse model of inflammatory arthritis; format: in vivo, DBA/1 mice
Summary of the method: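 Type II collagen emulsified 1:1 with Freund's complete adjuvant; mice anaesthetised with isoflurane and given intradermal tail-base injections (400 μg collagen total) on days 0 and 21, then randomised by body weight on day 21.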

[10] = oral administration, normal mice
[11] = 50 mg/kg IP, all joints (paws and knees), vs vehicle

MAP4K5, sequence (Q9Y4K4 whole entry): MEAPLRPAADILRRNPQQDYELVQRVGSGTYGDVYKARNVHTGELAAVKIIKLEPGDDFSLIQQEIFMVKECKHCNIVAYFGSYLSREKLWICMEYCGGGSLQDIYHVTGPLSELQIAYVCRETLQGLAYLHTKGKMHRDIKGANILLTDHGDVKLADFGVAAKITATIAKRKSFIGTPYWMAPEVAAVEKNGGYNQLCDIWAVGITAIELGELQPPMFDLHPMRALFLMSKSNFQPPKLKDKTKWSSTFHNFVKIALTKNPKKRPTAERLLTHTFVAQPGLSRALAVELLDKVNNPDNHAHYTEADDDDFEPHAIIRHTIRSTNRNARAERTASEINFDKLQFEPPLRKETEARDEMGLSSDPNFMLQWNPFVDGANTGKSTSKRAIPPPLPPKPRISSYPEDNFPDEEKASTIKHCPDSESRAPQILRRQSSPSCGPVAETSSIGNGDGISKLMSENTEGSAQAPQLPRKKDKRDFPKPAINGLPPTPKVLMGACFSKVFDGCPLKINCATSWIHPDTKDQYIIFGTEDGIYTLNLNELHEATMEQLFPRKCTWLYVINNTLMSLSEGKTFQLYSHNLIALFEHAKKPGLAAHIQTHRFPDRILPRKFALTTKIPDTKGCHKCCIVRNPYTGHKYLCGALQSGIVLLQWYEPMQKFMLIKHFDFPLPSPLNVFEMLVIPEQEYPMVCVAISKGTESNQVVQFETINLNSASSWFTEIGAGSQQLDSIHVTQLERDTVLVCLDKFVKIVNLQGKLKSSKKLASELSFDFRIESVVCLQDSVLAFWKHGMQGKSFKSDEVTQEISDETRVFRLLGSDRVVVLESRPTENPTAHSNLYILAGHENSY
MLK1, sequence (P80192 whole entry): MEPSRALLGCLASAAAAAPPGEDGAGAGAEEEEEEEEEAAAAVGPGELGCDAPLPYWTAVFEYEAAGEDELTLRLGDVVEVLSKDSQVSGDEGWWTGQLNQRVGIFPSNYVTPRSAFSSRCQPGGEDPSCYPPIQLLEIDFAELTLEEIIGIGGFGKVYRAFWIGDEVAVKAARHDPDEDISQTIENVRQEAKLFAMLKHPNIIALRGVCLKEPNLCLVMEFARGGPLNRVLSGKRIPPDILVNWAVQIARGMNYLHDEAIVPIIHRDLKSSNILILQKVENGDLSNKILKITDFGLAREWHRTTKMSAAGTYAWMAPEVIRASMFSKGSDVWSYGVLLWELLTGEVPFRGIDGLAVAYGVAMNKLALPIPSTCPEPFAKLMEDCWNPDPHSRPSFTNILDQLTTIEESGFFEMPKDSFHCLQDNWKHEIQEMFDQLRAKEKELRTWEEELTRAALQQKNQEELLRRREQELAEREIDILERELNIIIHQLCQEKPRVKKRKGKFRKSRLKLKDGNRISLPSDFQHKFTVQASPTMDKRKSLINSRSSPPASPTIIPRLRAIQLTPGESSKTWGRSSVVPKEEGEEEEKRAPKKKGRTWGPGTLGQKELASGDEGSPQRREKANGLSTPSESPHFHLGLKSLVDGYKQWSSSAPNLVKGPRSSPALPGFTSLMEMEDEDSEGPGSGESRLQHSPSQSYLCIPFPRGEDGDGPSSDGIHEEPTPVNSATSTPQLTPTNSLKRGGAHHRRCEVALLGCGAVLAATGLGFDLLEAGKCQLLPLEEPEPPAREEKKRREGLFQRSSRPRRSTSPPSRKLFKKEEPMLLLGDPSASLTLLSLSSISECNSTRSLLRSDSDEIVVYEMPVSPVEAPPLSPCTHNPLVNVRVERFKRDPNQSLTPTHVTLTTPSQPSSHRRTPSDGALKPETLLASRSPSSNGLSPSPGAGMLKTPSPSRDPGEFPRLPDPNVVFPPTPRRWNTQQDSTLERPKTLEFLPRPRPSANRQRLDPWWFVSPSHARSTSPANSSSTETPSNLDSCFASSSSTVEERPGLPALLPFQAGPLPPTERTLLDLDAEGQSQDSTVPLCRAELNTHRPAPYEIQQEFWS
IRAK1, sequence (P51617 whole entry): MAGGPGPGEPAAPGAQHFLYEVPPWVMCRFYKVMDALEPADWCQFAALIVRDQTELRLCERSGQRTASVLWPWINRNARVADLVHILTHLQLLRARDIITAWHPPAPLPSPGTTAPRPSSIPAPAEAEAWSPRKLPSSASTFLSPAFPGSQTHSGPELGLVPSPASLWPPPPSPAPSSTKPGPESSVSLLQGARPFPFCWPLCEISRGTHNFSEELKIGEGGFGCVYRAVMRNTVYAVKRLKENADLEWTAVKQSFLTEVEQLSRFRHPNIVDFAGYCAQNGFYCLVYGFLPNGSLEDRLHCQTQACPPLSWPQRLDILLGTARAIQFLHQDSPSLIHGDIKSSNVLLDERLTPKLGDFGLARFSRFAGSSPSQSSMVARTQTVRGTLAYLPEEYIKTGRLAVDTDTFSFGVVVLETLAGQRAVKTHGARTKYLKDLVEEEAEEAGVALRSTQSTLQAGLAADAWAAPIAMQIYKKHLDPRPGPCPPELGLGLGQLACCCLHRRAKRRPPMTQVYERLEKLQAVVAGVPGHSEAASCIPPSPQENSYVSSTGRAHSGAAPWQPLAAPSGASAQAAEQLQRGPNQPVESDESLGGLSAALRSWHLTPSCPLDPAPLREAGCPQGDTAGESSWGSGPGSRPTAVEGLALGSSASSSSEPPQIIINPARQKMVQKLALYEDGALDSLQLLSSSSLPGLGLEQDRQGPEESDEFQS

## CCCn1c(NC(=O)c2cccc(C(N)=O)c2)nc2ccc(CN3CCCCC3)cc21 [HS-276]
[1]
  pIC50: 5.25
[2]
  pIC50: 6.58
[3]
  enzymatic activity: < 15%
[4]
  enzymatic activity: < 15%
[5]
  pIC50: 6.57
[6]
  reduction of TNF expression: 11 fold
[7]
  enzymatic activity: < 15%
[8]; mouse, IV, 30 mg/kg
  AUC0-last: 7960.0 ng·h/mL
  Cmax: 11,162 ng/ml
  Tmax: 0.08 h
  half-life: 1.24 h
[8]; mouse, PO, 30 mg/kg
  %F: 98.1%
  AUC0-last: 7812 ng·h/mL
  Cmax: 3682 ng/mL
  Tmax: 1 h
  half-life: 1.41 h
[8]; [10]
  bioavailability: > 95%
  plasma levels: μM plasma levels
[9]; 10 mg/kg QD PO
  reduction of arthritic clinical score: 18%
[9]; 25 mg/kg IP
  reduction of disease clinical score: 36%
[9]; 30 mg/kg QD PO
  reduction of arthritic clinical score: 35%
[9]; 50 mg/kg IP
  disease onset: significantly delayed disease onset
  reduction of mean clinical score: 85%
[9]; [11]
  reduction of bone resorption score: 87%
  reduction of cartilage damage score: 76%
  reduction of inflammation score: 62%
  reduction of pannus score: 86%
  reduction of periosteal bone formation score: 93%
[9]; 50 mg/kg, days 26 through 36, vs disease control
  clinical arthritis scores: significantly reduced
[9]; 50 mg/kg, vs disease control mice
  reduction of AUC of clinical arthritis scores: 85%
[9]; 10 and 30 mg/kg QD PO and 25 mg/kg IP, vs vehicle
  disease onset: did not significantly delay disease onset
[9]; day 36, 50 mg/kg IP, vehicle 92%
  disease incidence: 75%
